Our source for the deltaT, Kd and Activity values is ChEMBL document CHEMBL4732170, “Discovery of Small-Molecule Antagonists of the PWWP Domain of NSD2” (J Med Chem, 2021).

The target of test [1] is T1, Histone-lysine N-methyltransferase NSD2 (Homo sapiens) (UniProt O96028).
T1 sequence (whole entry): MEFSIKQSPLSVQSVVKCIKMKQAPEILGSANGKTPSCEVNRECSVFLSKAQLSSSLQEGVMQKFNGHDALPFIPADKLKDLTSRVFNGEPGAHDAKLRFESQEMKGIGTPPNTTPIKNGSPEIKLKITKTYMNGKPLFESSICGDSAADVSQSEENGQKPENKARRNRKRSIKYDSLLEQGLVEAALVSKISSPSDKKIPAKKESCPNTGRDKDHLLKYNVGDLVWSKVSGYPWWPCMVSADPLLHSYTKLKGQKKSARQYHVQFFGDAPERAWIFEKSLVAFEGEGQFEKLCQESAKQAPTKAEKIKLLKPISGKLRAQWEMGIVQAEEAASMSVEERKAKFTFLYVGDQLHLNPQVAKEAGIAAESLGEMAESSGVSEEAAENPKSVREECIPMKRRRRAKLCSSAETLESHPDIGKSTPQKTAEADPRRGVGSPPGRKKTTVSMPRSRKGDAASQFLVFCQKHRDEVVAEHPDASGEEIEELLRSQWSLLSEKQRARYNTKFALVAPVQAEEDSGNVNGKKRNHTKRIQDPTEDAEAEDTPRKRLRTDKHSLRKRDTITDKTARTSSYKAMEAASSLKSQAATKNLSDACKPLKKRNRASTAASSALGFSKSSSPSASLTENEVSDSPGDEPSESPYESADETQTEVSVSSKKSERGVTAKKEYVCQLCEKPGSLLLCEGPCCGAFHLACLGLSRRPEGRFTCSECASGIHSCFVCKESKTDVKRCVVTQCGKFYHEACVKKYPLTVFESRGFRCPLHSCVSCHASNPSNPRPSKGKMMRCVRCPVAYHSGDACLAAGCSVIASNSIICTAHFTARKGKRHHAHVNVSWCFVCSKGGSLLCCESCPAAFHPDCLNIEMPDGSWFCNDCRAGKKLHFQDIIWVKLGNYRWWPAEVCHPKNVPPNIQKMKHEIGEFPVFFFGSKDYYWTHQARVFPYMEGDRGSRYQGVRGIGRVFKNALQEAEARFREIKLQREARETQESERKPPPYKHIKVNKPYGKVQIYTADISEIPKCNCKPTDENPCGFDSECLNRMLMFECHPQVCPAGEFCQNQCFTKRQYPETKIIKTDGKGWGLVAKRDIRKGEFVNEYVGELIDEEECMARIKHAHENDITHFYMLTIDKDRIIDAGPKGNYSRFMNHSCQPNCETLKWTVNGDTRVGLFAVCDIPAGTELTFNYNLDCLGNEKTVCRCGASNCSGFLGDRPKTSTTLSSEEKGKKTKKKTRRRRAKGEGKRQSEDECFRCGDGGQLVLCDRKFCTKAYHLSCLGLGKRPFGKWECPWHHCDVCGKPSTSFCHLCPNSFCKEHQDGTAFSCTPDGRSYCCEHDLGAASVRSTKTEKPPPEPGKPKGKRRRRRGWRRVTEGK
To be noted: filed as antagonist, dose 400.0 µM.

The target in test [2] is T2, Histone-lysine N-methyltransferase NSD2 (Homo sapiens, UniProt O96028).
T2 sequence (O96028 whole entry): T1 sequence (whole entry)
Briefly: Binding affinity to NSD2 PWWP1 domain (unknown origin) assessed as dissociation constant by surface plasmon resonance analysis. Put shortly:
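SPR in single-cycle kinetics, HBS-EP buffer (20 mM HEPES pH 7.4, 150 mM NaCl, 3 mM EDTA, 0.05% Tween-20) with 5% DMSO. Ten concentrations from 200 μM top, twofold dilutions. Contact time 60 s, dissociation 120 s, flow 75 μL/min; Kd derived.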
Background: SPR reads the build-up and loss of mass on a sensor chip optically.

Test [3] addresses DNA (cytosine-5)-methyltransferase 3B (Homo sapiens) (UniProt Q9UBC3). Briefly: Binding affinity to DNMT3b PWWP domain (unknown origin) assessed as aggregation temperature at 400 uM by heating at 25 to 85 degC by differential static light scattering method.
For test [4], the target named is T3, Zinc finger CW-type PWWP domain protein 1 (Homo sapiens) (UniProt Q9H0M4).
T3 sequence (whole entry): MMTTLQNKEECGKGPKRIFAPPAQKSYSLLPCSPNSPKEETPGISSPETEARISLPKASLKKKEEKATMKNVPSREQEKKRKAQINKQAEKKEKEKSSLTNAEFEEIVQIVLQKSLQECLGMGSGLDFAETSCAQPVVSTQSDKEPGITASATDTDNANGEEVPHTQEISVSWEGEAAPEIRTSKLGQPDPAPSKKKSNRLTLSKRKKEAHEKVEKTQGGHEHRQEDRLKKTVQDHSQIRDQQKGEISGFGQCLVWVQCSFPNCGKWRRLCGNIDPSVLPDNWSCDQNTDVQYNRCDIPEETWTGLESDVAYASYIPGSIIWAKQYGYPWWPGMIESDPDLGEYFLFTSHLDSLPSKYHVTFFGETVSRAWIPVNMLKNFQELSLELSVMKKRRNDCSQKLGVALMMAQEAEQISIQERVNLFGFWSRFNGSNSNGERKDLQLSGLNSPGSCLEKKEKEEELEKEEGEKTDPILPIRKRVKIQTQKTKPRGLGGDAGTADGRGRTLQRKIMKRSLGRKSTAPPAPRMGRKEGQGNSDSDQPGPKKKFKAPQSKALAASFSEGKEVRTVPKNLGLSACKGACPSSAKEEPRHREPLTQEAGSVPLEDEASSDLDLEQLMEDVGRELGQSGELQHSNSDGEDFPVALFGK
Briefly: Binding affinity to ZCWPW1 PWWP1 domain (unknown origin) assessed as aggregation temperature at 400 uM by heating at 25 to 85 degC by differential static light scattering method.

Activity calls are given as the source filed them. The calls are words filed in the database; no cut-off is given here.

As a reminder, the Kd is the equilibrium constant for the complex coming apart. On to `N#Cc1ccc(C(C(N)=O)N2CCC2c2ccc(Cl)cc2)cc1` (centres undefined), for which the deltaT in test [1] amounted to 3.9 °C. Also, the Kd in test [2] amounted to 41 µM. In addition, the outcome in test [3] and in test [4] was inactive.
